The nature of series [1]: Plasma pharmacokinetics in patients. Format: in vivo, human.
Series [2] relates to VEGFR2. Particulars: cited from earlier work.
Series [3] deals with advanced GIST. Particulars: cited from earlier work.
Series [4] concerns advanced gastrointestinal stromal tumor (GIST). Put plainly: Phase I study efficacy, investigator assessed, RECIST version 1.1. Format: in vivo, human. The conditions noted are these: 150 mg once daily. Summed up:
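Patients with advanced GIST after ≥1 prior systemic therapy received oral test compound 150 mg once daily in 28-day cycles, in dose-escalation or expansion. Imaging at screening, after cycles 2, 4 and 6, then every three cycles and at final visit. Responses were investigator-assessed per RECIST 1.1 and confirmed about 28 days later. Intent-to-treat population, grouped by line of therapy.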

Series [5] concerns BRAF. The conditions noted are these: cited from earlier work.
Series [6] relates to TIE2. Particulars: cited from earlier work.
Series [7] deals with PDGFRB. The conditions noted are these: cited from earlier work.
Series [8] is described as follows: Phase I study safety: TEAEs, DLTs, MTD. The series is classed as in vivo, human. The conditions noted are these: for MTD: maximum dose evaluated 200 mg twice a day. Summed up:
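Oral test compound was given at 20-200 mg twice a day or 100-250 mg once daily in 28-day cycles, using pharmacologically guided 3 + 3 escalation. A level was safe with zero DLTs in three or one in six patients. AEs were recorded from consent to 30 days after last dose and investigator-graded by CTCAE v4.03. Safety population: all patients dosed.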

Series [9] relates to metastatic GIST. Particulars: first-line; cited from earlier work.
Series [10] has as its system GIST. The conditions noted are these: cited from earlier work.
Series [11] has as its system GIST. The conditions noted are these: cited from earlier work. The source holds these as a separate data set.
[12] abbreviates: 150 mg once daily, cycle 1 day 15.

Values joined by “and” are separate entries in the source; they are usually repeats but may differ in a detail not shown here. Equal values may be shown once. “Also recorded” adds a separate entry of the source. Read-outs that look alike come from different tables or passages of the source.

Regarding `CCn1c(=O)c(-c2cc(NC(=O)Nc3ccccc3)c(F)cc2Br)cc2cnc(N)cc21` [DP-5439], in series [1] (setting [12]), the accumulation is 4.6- to 5.3 fold. Moreover, the figures for the “exposure (AUC) relative to parent ripretinib” value in series [1] (15 days of dosing at 150 mg once daily) and in series [1] (single 150-mg doses) were “approximately 129%” and “approximately 49%”, respectively.

The term Tmax denotes the time from dosing to the highest level. As for `CCn1c(=O)c(-c2cc(NC(=O)Nc3ccccc3)c(F)cc2Br)cc2cnc(NC)cc21` [Ripretinib, 1-[4-bromo-5-[1-ethyl-7-(methylamino)-2-oxo-1,2-dihydro-1,6-naphthyridin-3-yl]-2-fluorophenyl]-3-phenylurea], the inhibition in vitro result in series [2] is “inhibits”. Further, the mPFS in series [3] was 6.3 month. Also, in series [4] (fourth line or greater), the “Duration of response, median (95% CI)” value is reported as 17.5 months; the “ORR (95% CI)” value stood at 7.2%; the “PFS, median (95% CI)” value is on record as 5.5 months; the “probability of PFS at 12 months” value is 21.2%. In addition, in [4] (second line), the “Duration of response, median (95% CI)” value is 18.4 months; the “ORR (95% CI)” value was 19.4%; the “PFS, median (95% CI)” value was 10.7 months; the “probability of PFS at 12 months” value was 33.5%. Further, in series [4] (third line), the “ORR (95% CI)” value is reported as 14.3%; the “PFS, median (95% CI)” value is given as 8.3 months; the “probability of PFS at 12 months” value worked out at 29.2%. Moreover, in series [4] (total), the “Duration of response, median (95% CI)” value came out at 18.4 months and the “ORR (95% CI)” value was 11.3%. Moreover, in series [1] (setting [12]), the “Cmax higher compared with cycle 1 day 1” value turned out to be 61%. For the same compound, the “accumulation on the basis of AUC0-12h” value in series [1] (150 mg once daily, cycle 1 day 15 vs day 1) was 66%. For the same compound, the Tmax in series [1] (human, plasma, oral, time to Tmax, single doses, fasting, cycle 1 day 1) was 2 to 10 h. Besides, the “CV% for Cmax and AUC0-24h” value in series [1] (single doses with PK data for at least 10 patients) is recorded as 35%-60%. For the same compound, the inhibition in vitro entry in series [5] was “inhibits”. For the same compound, the inhibition in vitro entry in series [6] is “inhibits”. Further, the inhibition in vitro result in [7] was “inhibits”. The DLT entry in series [8] (100 mg twice a day (n = 12)) was “asymptomatic grade 3 lipase elevation”. In [8] (150 mg once daily (n = 12)), the DLT result is reported as “asymptomatic grade 4 creatine phosphokinase increase”. Further, in series [8] (200 mg twice a day (n = 7)), the DLT entry was “asymptomatic grade 3 lipase elevation”. In series [8] (GIST, 150 mg once daily), the “Alopecia, Total Grades 1–4” value was 88 [62.0%] No. (%) and 88 (62.0%) No. (%); the “Constipation, Total Grades 1–4” value was 56 [39.4%] No. (%); the “Decreased appetite, Total Grades 1–4” value is 48 [33.8%] No. (%); the “Diarrhea, Total Grades 1–4” value is 47 [33.1%] No. (%). In series [8] (GIST, 150 mg once daily), the “Fatigue, Total Grades 1–4” value is 78 [54.9%] No. (%); the “Lipase increased, Grade 3/4” value was 25 (17.6%) No. (%); the “Myalgia, Total Grades 1–4” value was 69 [48.6%] No. (%); the “Nausea, Total Grades 1–4” value was 65 [45.8%] No. (%). In series [8] (GIST, 150 mg once daily), the “PPES, Total Grades 1–4” value is 62 [43.7%] No. (%); the “TEAEs leading to a dose reduction” value is on record as 26 (18.3%) patients (%); the “TEAEs leading to treatment interruption” value is 77 (54.2%) patients (%); the “Treatment-emergent SAE: abdominal pain” value was 14 [9.9%] n [%]. In series [8] (GIST, 150 mg once daily), the “Treatment-emergent SAE: cancer surgery” value is 7 [4.9%] n [%], the “Treatment-emergent SAE: death” value is 11 [7.7%] n [%], the “Treatment-emergent SAE: sepsis” value was 6 [4.2%] n [%] and the “patients who discontinued study treatment because of PPES” value is on record as “no patients”. In addition, in series [8] (GIST, 150 mg once daily, total), the “Any TEAE” value is 142 (100%) No. (%). In series [8] (all patients), the “Any TEAE, grade 3 and 4” value was 173 (67.1%) No. (%); the “Any TEAE, grade All” value was 257 (99.6%) No. (%); the “TEAEs leading to a dose reduction” value is given as 38 (14.7%) patients (%); the “TEAEs leading to treatment interruption” value is reported as 127 (49.2%) patients (%). In [8] (all patients), the “Treatment-emergent SAE: abdominal pain” value is 17 [6.6%] n [%], the “Treatment-emergent SAE: cancer surgery” value is 10 [3.9%] n [%], the “Treatment-emergent SAE: death” value is 16 [6.2%] n [%] and the “Treatment-emergent SAE: dyspnea” value was 8 [3.1%] n [%]. In [8] (all patients), the “discontinued study treatment secondary to a drug-related TEAE” value is on record as 16 (6.2%) patients (%) and the “treatment-emergent serious adverse event (SAE)” value was 137 (53.1%) patients (%). Also, in series [8] (dose-escalation phase), the DLTs reported entry is recorded as “Three” and the “patients at each dose level who experienced a DLT” value is less than 33%. This compound displayed an RP2D in series [8] (in vivo) of 150 mg once daily. Besides, in series [8], the MTD entry was “no maximum tolerated dose was reached”. In series [8] (listed as ripretinib), the MTD result is given as “not reached; also recorded: No MTD was reached”.

With `Cc1ccc(NC(=O)c2ccc(CN3CCN(C)CC3)cc2)cc1Nc1nccc(-c2cccnc2)n1` [imatinib], the mPFS in series [9] is reported as 1.7-2 years.

As for `CNC(=O)c1cc(Oc2ccc(NC(=O)Nc3ccc(Cl)c(C(F)(F)F)c3)c(F)c2)ccn1` [regorafenib], the “syndromes such as PPES, grade 3” value in series [10] is listed as 19.7%. The mPFS in series [10] (third-line) is approximately 4.8 months.

Regarding `CCN(CC)CCNC(=O)c1c(C)[nH]c(/C=C2\C(=O)Nc3ccc(F)cc32)c1C` [sunitinib], the “syndromes such as PPES, grade 3” value in series [11] was 4%. For the same compound, in series [11] (second-line), the mPFS result is “approximately 5.6 months”.

(Values after article PMC7526717 (Journal of Clinical Oncology, 2020).)
